Measured values taken from ChEMBL document CHEMBL4334465, “SAR Studies on Aromatic Acylhydrazone-Based Inhibitors of Fungal Sphingolipid Synthesis as Next-Generation Antifungal Agents” (J Med Chem, 2019).
Converted amounts (≈) assume the structure as drawn. The source made the active and inactive calls. The calls are words filed in the database; no cut-off is given here.

Key:
[1] = Selectivity index, ratio of LD50 for human HepG2 cells to MIC80 for Cryptococcus neoformans H99; type: toxicity; conditions: read-out: Selectivity Index
Outline: (§1)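 SI = LD₅₀/MIC₈₀. Cytotoxicity: A549 or HepG2 cells (DMEM, 10% FBS, passage 7, 10⁵ cells/well) adhered 14 h, then exposed to 0.03–128 μg/mL for 24 or 48 h at 37°C, 5% CO₂; MTT 4 h, formazan dissolved in DMSO, read at 570 nm. MIC₈₀ against C. neoformans from broth microdilution in HEPES-buffered YNB, pH 7.0.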

[2] = Selectivity index, ratio of LD50 for human A549 cells to MIC80 for Cryptococcus neoformans H99; type: toxicity; conditions: read-out: Selectivity Index; outline: as §1
A549 = experiment: Cytotoxicity against human A549 cells after 24 to 48 hrs by MTT assay; type: functional; conditions: read-out: LD50 (the source's name)
Outline: (§2)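 A549 and HepG2 kept in DMEM with 10% FBS and 1% pen-strep. At passage 7, seeded at 10⁵ cells/well and allowed to adhere 14 h. Compound added at 0.03–128 μg/mL, untreated wells as controls. Incubation 37°C, 5% CO₂ for 24 or 48 h. MTT (5 mg/mL in PBS) added for 4 h, formazan dissolved in DMSO, OD570.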

Cryptococcus neoformans [3] = experiment: Antifungal activity against Cryptococcus neoformans H99 measured after 24 to 72 hrs; type: functional; conditions: var grubii H99
Outline: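 Modified CLSI broth microdilution with inoculum per M27A3. Compounds were serially diluted 32 to 0.03 μg/mL. Media: C. neoformans in HEPES-buffered YNB without amino acids (pH 7.0, 2% glucose); Candida strains in YNB without ammonium sulfate or amino acids plus 1% asparagine (pH 7.0, 2% glucose); A. fumigatus in RPMI (pH 7.0, 2% glucose).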

HepG2 = experiment: Cytotoxicity against human HepG2 cells after 24 to 48 hrs by MTT assay; type: functional; conditions: read-out: LD50 (the source's name); outline: as §2
Cryptococcus neoformans [4] = experiment: Fungistatic activity against Cryptococcus neoformans H99 by time-kill assay; type: functional, organism-based; conditions: var grubii H99
Outline: (§3)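 Overnight C. neoformans washed in PBS and resuspended in HEPES-buffered YNB, pH 7.4. 2 × 10⁴ cells exposed to a range of drug concentrations in 10 mL with 0.5% DMSO final, at 37°C, 5% CO₂, shaking at 200 rpm. Aliquots sampled over 96 h, diluted and plated on YPD; CFU counted after 48 h at 30°C.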

Cryptococcus neoformans [5] = experiment: Fungicidal activity against Cryptococcus neoformans H99 measured after 12 hrs by time-kill assay; type: functional, var grubii H99; outline: as §3
Cryptococcus neoformans [6] = experiment: Fungicidal activity against Cryptococcus neoformans H99 measured after 72 hrs by time-kill assay; type: functional, var grubii H99; outline: as §3
Cryptococcus neoformans [7] = experiment: Fungicidal activity against Cryptococcus neoformans H99 measured after 96 hrs by time-kill assay; type: functional, var grubii H99; outline: as §3
Cryptococcus neoformans [8] = experiment: Fungicidal activity against Cryptococcus neoformans H99 measured after 6 hrs by time-kill assay; type: functional, var grubii H99; outline: as §3

Structure (SMILES)	selectivity ratio [1]	selectivity ratio [2]	CC50 (A549)	MIC80 (Cryptococcus neoformans [3])	CC50 (HepG2)	Activity (Cryptococcus neoformans [4])	MFC100 (Cryptococcus neoformans [5])	MFC100 (Cryptococcus neoformans [6])	MFC100 (Cryptococcus neoformans [7])	MFC100 (Cryptococcus neoformans [8])
O=C(N/N=C/c1c(O)ccc2ccccc12)c1ccc(Br)c(Br)c1	133	33.3	4 µg/mL (≈ 8.93 µM)	0.12 µg/mL (≈ 0.268 µM)	16 µg/mL (≈ 35.7 µM)	Active	–	–	–	–
CN(C)c1ccc(C(=O)N/N=C/c2cc(Br)cc(Br)c2O)cc1	32	32	16 µg/mL (≈ 36.3 µM)	0.5 µg/mL (≈ 1.13 µM)	16 µg/mL (≈ 36.3 µM)	Active	–	–	–	–
O=C(N/N=C/c1cccc(Br)c1O)c1cccc(F)c1	16	16	16 µg/mL (≈ 47.5 µM)	1 µg/mL (≈ 2.97 µM)	16 µg/mL (≈ 47.5 µM)	–	2 µg/mL (≈ 5.93 µM)	–	–	–
CN(C)c1ccc(C(=O)N/N=C/c2ccc(Br)cc2O)cc1	64	64	16 µg/mL (≈ 44.2 µM)	0.25 µg/mL (≈ 0.69 µM)	16 µg/mL (≈ 44.2 µM)	Active	–	–	–	–
O=C(N/N=C/c1cc(Cl)ccc1O)c1ccc(Br)cc1Br	256	256	64 µg/mL (≈ 148 µM)	0.25 µg/mL (≈ 0.578 µM)	64 µg/mL (≈ 148 µM)	–	1 µg/mL (≈ 2.31 µM)	–	–	–
O=C(N/N=C/c1cc(Br)cc(Br)c1O)c1cnc2ccccc2c1	128	128	32 µg/mL (≈ 71.3 µM)	0.25 µg/mL (≈ 0.557 µM)	32 µg/mL (≈ 71.3 µM)	Active	–	–	–	–
O=C(N/N=C/c1cc(Br)ccc1O)c1ccc(OC(F)F)cc1	64	128	32 µg/mL (≈ 83.1 µM)	0.25 µg/mL (≈ 0.649 µM)	16 µg/mL (≈ 41.5 µM)	–	–	2 µg/mL (≈ 5.19 µM)	–	–
O=C(N/N=C/c1cccc(Cl)c1O)c1cccc(C(F)(F)F)c1	32	32	32 µg/mL (≈ 93.4 µM)	1 µg/mL (≈ 2.92 µM)	32 µg/mL (≈ 93.4 µM)	–	–	–	2 µg/mL (≈ 5.84 µM)	–
Cc1ccc(O)c(/C=N/NC(=O)c2ccc(Br)c(Br)c2)c1	133	133	16 µg/mL (≈ 38.8 µM)	0.12 µg/mL (≈ 0.291 µM)	16 µg/mL (≈ 38.8 µM)	–	–	0.5 µg/mL (≈ 1.21 µM)	–	–
O=C(N/N=C/c1cc(Br)ccc1O)c1ccccc1C(F)(F)F	16	16	16 µg/mL (≈ 41.3 µM)	1 µg/mL (≈ 2.58 µM)	16 µg/mL (≈ 41.3 µM)	–	–	1 µg/mL (≈ 2.58 µM)	–	–
O=C(N/N=C/c1cc(Br)ccc1O)c1ccc(Br)c(Br)c1	32	32	8 µg/mL (≈ 16.8 µM)	0.25 µg/mL (≈ 0.524 µM)	8 µg/mL (≈ 16.8 µM)	–	–	1 µg/mL (≈ 2.1 µM)	–	–
O=C(N/N=C/c1cc(Cl)cc(Cl)c1O)c1ccc(Br)cc1Br	64	128	128 µg/mL (≈ 274 µM)	1 µg/mL (≈ 2.14 µM)	64 µg/mL (≈ 137 µM)	–	–	–	–	0.5 µg/mL (≈ 1.07 µM)
N#Cc1ccc(C(=O)N/N=C/c2cc(Br)cc(Br)c2O)cc1	267	1070	64 µg/mL (≈ 151 µM)	0.06 µg/mL (≈ 0.142 µM)	16 µg/mL (≈ 37.8 µM)	–	–	1 µg/mL (≈ 2.36 µM)	–	–
O=C(N/N=C/c1cc(C(F)(F)F)ccc1O)c1cccc(Br)c1	32	32	16 µg/mL (≈ 41.3 µM)	0.5 µg/mL (≈ 1.29 µM)	16 µg/mL (≈ 41.3 µM)	Active	–	–	–	–
